Here are results for ten molecules from ChEMBL document CHEMBL1799947, “Synthesis, transport and antiviral activity of Ala-Ser and Val-Ser prodrugs of cidofovir” (Bioorg Med Chem Lett, 2011).

The subject of series [1] is Vaccinia virus. In words: Antiviral activity against Vaccinia virus Copenhagen infected in HFF cells assessed as reduction in plaque formation up to 100 uM after 3 days. Format: functional, organism-based. To be noted: Orthopoxvirus vaccinia.
Series [2] deals with Plasma. In words: Prodrug conversion in CFW Swiss-Webster mouse plasma assessed as cidofovir monoethyl ester formation at 10 mg/kg administered through oral gavage. Type of series: ADME, organism-based. Also on record: dose 10 mg/kg, route oral. Particulars: in vivo.
In series [3] the test system is Plasma. Briefly: Drug uptake in fasted Albino Sprague-Dawley rat plasma at 10 mg/kg administered into gastrointestinal tract measured up to 4 hrs. Type of series: ADME, organism-based. Further details: dose 10 mg/kg. To be noted: in vivo, other. In outline: (§1)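 Rats received 3 mg of drug (about 10 mg/kg) by direct injection into the gastrointestinal tract. Plasma was sampled over a 4 h time course. Read-out was dose-corrected total cidofovir species in plasma.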

Series [4] relates to Plasma. In words: Prodrug conversion in fasted Albino Sprague-Dawley rat assessed as increase of cidofovir species level in plasma at 10 mg/kg into gastrointestinal tract relative to cidofovir or cyclic cidofovir. To be noted: in vivo, other. Further details: dose 10 mg/kg. Format: ADME, organism-based. In outline:
as §1

A short description of series [5]: Antiviral activity against Cowpox virus Brighton infected in HFF cells assessed as reduction in plaque formation after 3 days. Type of series: functional, cell-based, Cowpox virus (Brighton Red). Particulars: 72 h.
Series [6] can be described thus: Cytotoxicity against human KB cells after 48 hrs by crystal violet staining technique. Format: cell-based.
The next series concerns Human betaherpesvirus 5. Briefly: Antiviral activity against Human cytomegalovirus Towne infected in HFF cells assessed as reduction in plaque formation after 10 days. Type of series: functional, organism-based. Particulars: Human betaherpesvirus 5, Towne, 240 h. In outline: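 HCMV plaque reduction assay incubated 10 days, with ganciclovir as the positive control.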
Series [7] relates to Vaccinia virus. Briefly: Antiviral activity against Vaccinia virus Copenhagen infected in HFF cells assessed as reduction in plaque formation after 3 days. Type of series: functional, organism-based. Particulars: Orthopoxvirus vaccinia, 72 h.
Series [8] can be described thus: (§2) Cytotoxicity against HFF cells. Particulars: human, HFF cells. Type of series: cell-based.
The next series concerns HFF. Described as §2. Format: cell-based. To be noted: human, hff.

The source made the active and inactive calls. No cut-off for these calls is given here.

For `CCOP(=O)(O)CO[C@H](CO)Cn1ccc(N)nc1=O`, the result in the series on Vaccinia virus [1] was inactive.

As for `CCOP(=O)(CO[C@H](CO)Cn1ccc(N)nc1=O)OC[C@H](NC(=O)[C@H](C)N)C(=O)OC` (some centres undefined), the result with Plasma [2] was Active. In addition, the Drug uptake entry in the series with Plasma [3] is “Active”.

Consider `CC(C)OC(=O)[C@H](COP(=O)(O)CO[C@H](CO)Cn1ccc(N)nc1=O)NC(=O)[C@H](N)C(C)C` (mixture of isomers), for which the “fold change (FC)” value with Plasma [4] is reported as 15. Besides, the IC50 (commonly the point on the concentration scale where inhibition reaches its midpoint) is more than 100 µM in series [5], 1.3 µM in the series with Human betaherpesvirus 5 and more than 100 µM in the series on Vaccinia virus [7]. Besides, the CC50 (usually the concentration giving 50% cytotoxicity) at 48 h in series [6] is more than 100 µM. Besides, the Drug uptake entry in the series on Plasma [3] is listed as “Active”.

As to `CC(C)OC(=O)[C@H](COP1(=O)CO[C@@H](Cn2ccc(N)nc2=O)CO1)NC(=O)[C@H](N)C(C)C` (some centres undefined), in the series on Plasma [3], the Drug uptake entry was “Active”.

For `Nc1ccn(C[C@@H](CO)OCP(=O)(O)O)c(=O)n1.O.O` [CIDOFOVIR], in series [8], the 50% cytotoxic concentration (CC50) is more than 100 µM. Besides, the IC50 turned out to be 30 µM in [5], 0.11 µM with Human betaherpesvirus 5 and 20 µM in the series on Vaccinia virus [7]. In [6], this molecule had a 50% cytotoxic concentration (CC50) at 48 h of more than 100 µM. The Drug uptake result in the series with Plasma [3] is reported as “Active”.

As for `Nc1ccn(C[C@H]2COP(=O)(O)CO2)c(=O)n1` [CYCLIC CIDOFOVIR], the CC50 in the series with HFF came to 100 µM. The 50% inhibitory concentration (IC50) in series [5] stood at 30 µM; with Human betaherpesvirus 5, 0.25 µM; with Vaccinia virus [7], 40 µM. The molecule also returned a CC50 at 48 h in series [6] of more than 100 µM. Further, the Drug uptake entry in the series with Plasma [3] is “Active”.

For `CCOP(=O)(CO[C@H](CO)Cn1ccc(N)nc1=O)OC[C@H](NC(=O)[C@@H](N)C(C)C)C(=O)OC` (some centres undefined), in the series with Plasma [2], the outcome was Active. Besides, in the series on Plasma [3], the Drug uptake entry is “Not Active”.

Consider `COC(=O)[C@H](COP1(=O)CO[C@@H](Cn2ccc(N)nc2=O)CO1)NC(=O)[C@@H](N)C(C)C` (some centres undefined), for which the CC50 in series [8] is more than 100 µM. The figures for the half-maximal inhibitory concentration (IC50) (in [5]; in the series with Human betaherpesvirus 5; in the series with Vaccinia virus [7]) were more than 30 µM, 0.3 µM and 100 µM, respectively. The molecule further returned a CC50 at 48 h in series [6] of more than 100 µM.

Take `CC(C)OC(=O)[C@H](COP(=O)(O)CO[C@H](CO)Cn1ccc(N)nc1=O)NC(=O)[C@@H](N)C(C)C`: the IC50 was more than 100 µM in series [5], 0.32 µM in the series with Human betaherpesvirus 5 and more than 100 µM with Vaccinia virus [7]. Besides, the CC50 at 48 h in [6] was more than 100 µM.

With `Nc1ncnc2c1ncn2[C@@H]1O[C@H](CO)[C@@H](O)[C@@H]1O` [VIDARABINE], the IC50 with Vaccinia virus [7] amounted to 2 µM.
